“And” between values parts separate entries of the source, which are not always exact repeats. Equal values may be shown once.
Legend:
P388 [1] = test: (§1) T/C ratio against P388 leukemia in mice at a dose(mg/kg, schedule (q.d.)); format: functional, Mus musculus
Method in brief: (§2)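 Mice inoculated ip with 10⁶ P388 leukemia cells on day 0. Dosed once on day 1, or q.d. days 1-9 or 1-5. Solutions or suspensions given within about 5 min of preparation, or within 15 min where marked. Value is median/mean survival time, treated vs control, as T/C %. Dose counted toxic if day-5 mortality >3 of 6, T/C <85%, or weight-change difference beyond -4 g.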

P388 [2] = test: Weight change in mice against P388 leukemia; format: functional, Mus musculus
Method in brief: (§3)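 P388 leukemia mice given 10⁶ cells ip on day 0 and then treated on a single day-1 or q.d. 1-9 or 1-5 schedule. Solutions or suspensions given within about 5 or 15 min of preparation. Value is average weight change on day 5 of treated mice minus that of control mice, in g.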

P388 [3] = test: T/C ratio against P388 leukemia in mice at a dose(mg/kg, schedule (q.d.).; format: functional, organism-based; conditions: Mus musculus; method in brief: as §2
P388 [4] = test: T/C ratio against P388 leukemia in mice at a dose(mg/kg, schedule); format: functional, Mus musculus; method in brief: as §2
P388 [5] = test: as §1; format: functional, Mus musculus; method in brief: as §2; remark: listed apart in the source
P388 [6] = test: T/C ratio against P388 leukemia in mice dose(mg/kg, schedule (q.d.)); format: functional, Mus musculus; method in brief: as §2
P388 [7] = test: weight change difference (T-C) in mice against P388 leukemia at a dose(mg/kg, schedule); format: functional, Mus musculus; method in brief: as §3
P388 [8] = test: as §1; format: functional, Mus musculus; method in brief: as §2; remark: listed apart in the source
P388 [9] = test: as §1; format: functional, Mus musculus; method in brief: as §2; remark: listed apart in the source

SMILES | T/C (P388 [1]) | Weight change difference (P388 [2]) | T/C (P388 [3]) | other results
COc1ccc(S(=O)(=O)OCCCl)cc1 | 100% | 0 g | – | –
C=C(Br)S(=O)(=O)OCCCl | 100% and 104% | -2.8 g and -1.4 g | Toxic | –
CS(=O)(=O)OCCCl | 134% and 133% | -1.6 g and -0.8 g | Toxic | T/C (P388 [4]): 110%; T/C (P388 [5]): 102%; T/C (P388 [6]): 108%; Weight change difference (P388 [7]): -1.2 g and -2.2 g and -0.9 g
O=S(=O)(/C=C/c1ccccc1)OCCCl | 107% | -0.1 g | – | –
Cc1c(C)c(C)c(S(=O)(=O)OCCCl)c(C)c1C | 95% | -0.2 g | – | –
C=CS(=O)(=O)OCCCl | 125% and 111% | – | Toxic | –
Cc1cc(C)c(S(=O)(=O)OCCCl)c(C)c1 | 95% and 106% | – | Toxic | –
O=S(=O)(OCCF)c1cc(Cl)c(Cl)cc1Cl | 113% and 98% | – | Toxic | –
O=S(=O)(OCCCl)c1c(F)c(F)c(F)c(F)c1F | 110% and 100% | – | Toxic | –
CS(=O)(=O)OCCBr | 116% and 114% | – | Toxic | –
CCS(=O)(=O)OCCF | 106% and 111% | -0.7 g and -0.6 g | Toxic | –
O=S(=O)(OCCCl)c1cc(Cl)c(Cl)cc1Cl | 90% and 114% and 105% | – | – | –
O=[N+]([O-])c1ccc(CS(=O)(=O)OCCCl)cc1 | – | – | Toxic | –
N#CCS(=O)(=O)OCCCl | 151% and 144% and 126% | -1.5 g and -2.1 g and -1.1 g | – | –
O=S(=O)(CI)OCCCl | 93% | -0.1 g | Toxic | T/C (P388 [8]): 110%
O=[N+]([O-])c1ccc(/C=C/S(=O)(=O)OCCCl)cc1 | 100% and 104% | – | Toxic | –
CS(=O)(=O)OCCF | 89% and 103% and 111% and 100% | – | Toxic | –
CCOS(=O)(=O)CCl | 107% and 100% and 60% | – | – | –
O=C(CCl)NCCCl | 100% and 97% | – | Toxic | –
O=S(=O)(CCl)NCCCl | 106% | – | – | –
O=S(=O)(CCl)OCCCl | 214% and 201% and 175% and 131% and 120% | – | Toxic | –
O=S(=O)(CBr)OCCCl | 165% and 200% and 159% and 128% and 120% | – | – | Weight change difference (P388 [7]): -0.2 g
O=S(=O)(OCCCl)c1c(Cl)c(Cl)c(Cl)c(Cl)c1Cl | 96% and 92% | -3.2 g and -4.3 g and -1.6 g | Toxic | T/C (P388 [9]): 92%
O=S(=O)(OCCCl)c1ccc(F)cc1 | 100% and 101% | – | – | –
CCS(=O)(=O)OCCCl | 116% and 104% | – | – | –
O=S(=O)(CCl)OCCF | 117% and 102% | -2.1 g and -0.8 g | Toxic | –
